GAA850 FXN act: frataxin GAA850 promoter activation. activation, % at 6 µM. HEK293 lucGAA850 FXN promoter luciferase reporter, 24 h; percent of 10 µM SAHA response. AID 540364. 0.56% of 360,000 active;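 active = activation above the average of all compounds screened plus 3 SD, cutoff fixed separately per campaign, cut at about 7.5% in these data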;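 also: 0% = DMSO wells and 100% = 10 µM SAHA wells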
GalR3 antagonist: antagonists of human GalR3 | HEK293 GalR3-CNG cAMP membrane potential fluorescence; galR3 body fused to GalR1 C-terminus | 0.44% of 360,000 active | inhibition, % at 3 µM | O60755;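 active = inhibition above the screen-wide average plus 3 SD, cut at about 13% in these data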;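 also: forskolin and galanin both at EC90 stimulate the cells; cAMP rise reported by CNG channel membrane potential dye signal; 0% = forskolin plus galanin with DMSO and 100% = forskolin alone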
Target sequence (O60755 1-299 limits assumed): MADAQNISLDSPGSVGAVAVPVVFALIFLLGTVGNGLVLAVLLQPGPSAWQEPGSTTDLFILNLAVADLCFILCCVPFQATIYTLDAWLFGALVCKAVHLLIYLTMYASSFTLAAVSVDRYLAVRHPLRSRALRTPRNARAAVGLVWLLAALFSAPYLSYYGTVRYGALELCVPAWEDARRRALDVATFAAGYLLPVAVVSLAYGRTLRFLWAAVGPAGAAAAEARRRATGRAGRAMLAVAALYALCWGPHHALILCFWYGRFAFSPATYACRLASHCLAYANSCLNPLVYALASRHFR
NR2E3 ag-1: activates human photoreceptor nuclear receptor NR2E3. AID 2300. inhibition of corepressor binding, % at 4.78 µM. GST-NR2E3/biotin-RetCOR TR-FRET, 1536-well. 0.12% of 320,000 active;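 active = percent inhibition above the cutoff of mean plus 3 SD of all tested compounds, set per screening campaign, cut at about 20% in these data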;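 also: 0% = DMSO wells and 100% = biotin wells as full block of FRET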
Target sequence (Q9Y5X4 whole entry, looked up): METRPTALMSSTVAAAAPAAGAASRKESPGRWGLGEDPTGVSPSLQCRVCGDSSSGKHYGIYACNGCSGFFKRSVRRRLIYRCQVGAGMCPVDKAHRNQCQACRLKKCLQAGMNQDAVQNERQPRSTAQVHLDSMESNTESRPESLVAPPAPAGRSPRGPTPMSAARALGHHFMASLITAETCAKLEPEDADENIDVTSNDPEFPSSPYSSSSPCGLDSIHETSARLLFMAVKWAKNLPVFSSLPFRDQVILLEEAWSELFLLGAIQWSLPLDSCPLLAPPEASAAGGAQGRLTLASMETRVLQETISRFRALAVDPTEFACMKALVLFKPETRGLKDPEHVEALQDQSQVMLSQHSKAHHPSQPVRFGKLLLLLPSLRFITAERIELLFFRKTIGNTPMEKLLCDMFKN
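Test system: GST-NR2E3 and biotin-RetCOR proteins | Quantity: 1.35 nM GST-tagged NR2E3 final | Medium: Tris pH 7.5 | Also added: 7 nM biotin-RetCOR | Dosing: Compound at 4.8 µM, single dose | Timing: 5 h at 4 °C | Detection: Time-resolved FRET | Read-out basis: Percent inhibition | Benchmarks: Biotin wells as high control, 0.6% DMSO wells as low control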
NR2E3 ag-2: human photoreceptor-specific nuclear receptor agonism; Q9Y5X4; CHO-S Gal4-NCOR/VP16-NR2E3 two-hybrid, luciferase; inhibition of corepressor binding, % at 3.98 µM; 0.35% of 360,000 active; AID 602229;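 active = inhibition above the mean of all tested compounds plus 3 SD, cut at about 70% in these data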;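 also: 0% = DMSO with NR2E3 transfected cells and 100% = cells lacking NR2E3 construct; higher means lower luciferase signal from less NR2E3 corepressor binding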
HIV Env fusion: blocks HIV Env-driven cell-cell fusion; AID 651610; inhibition, % at 12.3 µM; 1.1% of 360,000 active; HeLa-JRFL Env/CEM21 cell fusion, luciferase;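 active = mean replicate inhibition score of at least 50 and every replicate individually at or above 50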;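 also: 0% = plate neutral controls and 100% = maraviroc near 300 nM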
V-ATPase pHluor: yeast V-ATPase proton transport regulation by pHLuorin; response, % at 10 µM; AID 504577; 0.37% of 350,000 active; S. cerevisiae, pHLuorin cytosolic pH fluorescence; in the data active = response mostly above about 7.3%, no sharp cut-off; inactive = mostly below about 5.4%; also: actives read high
GAA30 counter: activates GAA30 frataxin promoter, counter-screen for GAA850 activators. shares compounds with GAA850 FXN act. HEK293 lucGAA30 FXN promoter luciferase, 24 h; DMSO = 0%, 5 µM ipriflavone = 100%. activation, % at 6 µM. 66% of 1,900 active;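 active = mean activation above the mean of solvent-only control wells plus 3 SD, cut at about 22% in these data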;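 also: counterscreen of GAA850 promoter hits where activity marks nonselective or luminescence artifacts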
GAA850 confirm: confirmation of GAA850 frataxin (FXN) promoter activators; shares compounds with GAA850 FXN act; activation, % at 6 µM; 86% of 1,900 active; HEK293 lucGAA850 FXN promoter luciferase reporter, 24 h; 100% = activation by SAHA; AID 588351;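 active = mean activation above a set limit taken from the primary screen, cut at about 8% in these data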;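 also: 0% = DMSO wells and 100% = 10 µM SAHA wells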
Active calls of the source: *; ? = inconclusive; nt = not tested or not shown; [ ] = another dose, or the depositor's remark. In the library only some 2.2% were active in any assay of this set; here they are far more common.

SMILES	GAA850 FXN act	GalR3 antagonist	NR2E3 ag-1	NR2E3 ag-2	HIV Env fusion	V-ATPase pHluor	GAA30 counter	GAA850 confirm
O=C(Cn1ncc(Cl)c(Cl)c1=O)c1ccc2c(c1)OCCO2	8.6*	-5	nt	39	-84	1	8	18*
O=C(CCC(=O)N1CCSc2ccccc21)NC1CCCCC1	8.0*	6	2	5	7	-1	14	5
Cc1nnc(SCc2cccc3ccccc23)s1	7.6*	-5	3	-116	-23	2	80*	29*
O=C(N[C@@H]1CC[C@@H](CCNC(=O)C2CC2)O[C@@H]1CO)c1ccccn1	nt	nt	nt	nt	5[16.7 µM]	nt	nt	nt
Cc1nn(CC(=O)Nc2ccc3c(c2)OCO3)c(C)c1Cl	1	1	-3	-6	-2	-1	nt	nt
CCNC(=O)[C@H]1[C@H](CO)[C@H]2Cn3c(ccc(C4=CCCC4)c3=O)[C@H]2N1C(=O)C1CC1	nt	nt	nt	nt	8[16.7 µM]	nt	nt	nt
CO[C@@H]1CN(C)C(=O)c2ccc(NC(=O)C3CCCC3)cc2OC[C@@H](C)N(CCC(F)(F)F)C[C@@H]1C	nt	nt	nt	nt	-12[16.7 µM]	nt	nt	nt
COc1ccc(CNC(=O)N(C)C[C@H]2OCc3ccccc3-c3c(n(C)c4ccccc34)C(=O)N([C@@H](C)CO)C[C@H]2C)cc1	nt	nt	nt	nt	21[16.7 µM]	nt	nt	nt
CO[C@@H]1CC[C@H]2CCOc3ccc(C#N)cc3C(=O)N(C)C[C@H](C)C(=O)N(C)C[C@@H]1O2	nt	nt	nt	nt	-7[16.7 µM]	nt	nt	nt
CO[C@@H]1CN(C)C(=O)c2cc(NS(=O)(=O)c3ccc(Cl)cc3)ccc2OC[C@H](C)N(C)C[C@@H]1C	nt	nt	nt	nt	12[16.7 µM]	nt	nt	nt
CCC(=O)Nc1ccc2c(c1)C(=O)N(C)[C@H]1CC[C@@H](CC(=O)Nc3cccc(OC)c3)O[C@@H]1CO2	nt	nt	nt	nt	-5[16.7 µM]	nt	nt	nt
COc1cccc(C2C(C(=O)c3cc4cccc(OC)c4o3)=C(O)C(=O)N2c2cc(C)on2)c1OC (stereo not given)	1	1	14	-52	nt	-3	nt	nt
N#CC(c1ccccc1)(c1ncc(C(F)(F)F)cc1Cl)N1CCOCC1 (stereo not given)	11*	-3	3	-5	-27	-4	26*	9.1*
CNC(=O)C[C@H]1CC[C@H]2[C@@H](COc3ccc(NC(=O)c4ccc(F)c(F)c4)cc3C(=O)N2C)O1	nt	nt	nt	nt	-23[16.7 µM]	nt	nt	nt
CC(=Nc1ccc(Br)cc1)c1sc2ccccc2c1O	7.9*	-5	-3	-104	-265	0	116*	36*
CN1C(=O)c2cc(NC(=O)c3ccccc3)ccc2OC[C@@H]2O[C@H](CC(=O)NCC3CC3)CC[C@H]21	nt	nt	nt	nt	15[16.7 µM]	nt	nt	nt
O=C(C[C@H]1C[C@@H]2c3cc(NC(=O)C4CCOCC4)ccc3O[C@@H]2[C@@H](CO)O1)NCC1CC1	nt	nt	nt	nt	4[16.7 µM]	nt	nt	nt
O=C(Nc1ccccc1O)c1csc2c1CCCC2	11*	-2	0	-167	?	1	119*	44*
O=C(Nc1ccc([N+](=O)[O-])cc1)N1CCc2ccccc2C1	4	6	3	-92	-12	-5	nt	nt
CCCCc1ccc(NC(=O)CC(C)(C)C)cc1	7.8*	-14	2	-106	nt	2	108*	38*
COc1cc(C2NC(=O)NC(C)=C2C(=O)OCc2ccccc2)ccc1O (stereo not given)	8.9*	-2	3	-7	nt	0	-3	10*
CCCCn1nnc(NC(=O)c2cc3ccccc3o2)n1	8.4*	2	-1	-48	nt	0	82*	26*
COc1ccc(Nc2nccc(-c3cccc(N)c3)n2)cc1	13*	-12	3	-30	23	-3	130*	100*
C[C@H](CO)N1C[C@H](C)[C@H](CN(C)Cc2ccc(-c3ccccc3)cc2)OCc2cnnn2CCCC1=O	nt	nt	nt	nt	16[16.7 µM]	nt	nt	nt
CCN(C[C@H]1N[C@@](CC)(C(=O)OC)[C@H]2C(=O)N(Cc3ccccc3)C(=O)[C@@H]12)S(=O)(=O)c1ccc(OC(F)(F)F)cc1	11*	-8	nt	-13	87*	5	21	10*
SMILES	GAA850 FXN act	GalR3 antagonist	NR2E3 ag-1	NR2E3 ag-2	HIV Env fusion	V-ATPase pHluor	GAA30 counter	GAA850 confirm
O=C(Nc1ccccc1)N[C@@H]1CC[C@H](CCNS(=O)(=O)c2ccccc2F)O[C@H]1CO	nt	nt	nt	nt	0[16.7 µM]	nt	nt	nt
COc1ccc(-n2c(C)cc(C(=O)CCl)c2C)cc1	8.0*	-6	-1	-23	-132	1	-70	31*
C[C@@H]1CN([C@@H](C)CO)C(=O)c2cccc(NS(=O)(=O)c3ccccc3)c2O[C@@H]1CN(C)Cc1ccc(C(=O)O)cc1	nt	nt	nt	nt	-5[16.7 µM]	nt	nt	nt
COc1ccc(CN(C)C[C@H]2OCCCC[C@@H](C)Oc3ccc(NC(=O)Nc4ccc(C(F)(F)F)cc4)cc3C(=O)N([C@@H](C)CO)C[C@H]2C)cc1	nt	nt	nt	nt	27[16.7 µM]	nt	nt	nt
S=c1[nH]nc(-c2ccco2)n1/N=C/C(Cl)=C/c1ccccc1	8.0*	-5	1	7	-59	4	78*	32*
O=C1c2ccccc2C(=O)c2c1cccc2-n1nnc2ccccc21	1	-2	1	-28	14	0	nt	nt
CN(CC(=O)Nc1cccc(F)c1)C(=O)CCCN1C(=O)c2cccc3cccc(c23)C1=O	14*	-2	0	-18	21	0	30*	11*
COc1cccc(OCc2cc(C(=O)N3CCC(C(O)C(C)C)CC3)no2)c1 (stereo not given)	2	3	0	-4	-5	-5	nt	nt
CCCCN(C(=O)c1cc(S(=O)(=O)N2CCOCC2)ccc1N1CCOCC1)c1ccccc1	-1	-6	nt	15	10	-2	nt	nt
CCOc1ccccc1C(=O)N/N=C/c1c[nH]c2ccccc12	8.2*	-8	1	-38	-6	-6	27*	8.9*
Cc1ccccc1CCN(C(=O)c1csnn1)C(C(=O)NC1CCCC1)c1ccncc1 (stereo not given)	14*	6	3	18	79*	3	19	7
COCC(=O)N(C)C[C@@H]1Oc2ncc(-c3ccc(C)cc3)cc2C(=O)N([C@@H](C)CO)C[C@@H]1C	nt	nt	nt	nt	7[16.7 µM]	nt	nt	nt
OC12CCCCC1C(c1ccc3c(c1)OCO3)N(Cc1ccc(F)cc1)CC2 (stereo not given)	15*	-6	-1	-24	nt	0	21	12*
O=C(C[C@H]1C=C[C@H](NC(=O)CN2CCOCC2)[C@H](CO)O1)NC1CCCCC1	nt	nt	nt	nt	-16[16.7 µM]	nt	nt	nt
COc1ccccc1NC(=O)c1coc(=O)c(Br)c1	7.9*	0	-5	-3	-94	-31	129*	69*
O=C(CSc1ccc2nnc(-c3ccc(Cl)cc3)n2n1)N1CCc2ccccc21	0	0	-2	12	3	4	nt	nt
